Laboratory results published in ChEMBL document CHEMBL1821703, “Anthraquinone derivatives induce G2/M cell cycle arrest and apoptosis in NTUB1 cells” (Bioorg Med Chem, 2011).
The source made the active and inactive calls. No cut-off for these calls is given here.

Tests used:
PC-3 [1] = assay: Cytotoxicity against human PC3 cells after 72 hrs by MTT assay; assay type: functional; details: PC-3, 72 h, read-out: ED50 (the source's name)
Outline: (§1)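 Cells seeded at 1000/well (NTUB1, PC3) or 5000/well (SV-HUC1), incubated overnight at 37 °C, then exposed to graded concentrations for 72 h. Compounds were made up in DMSO and diluted in medium to 0.1% DMSO. MTT (2 mg/mL in PBS) added for 3 h, formazan dissolved in DMSO, absorbance read at 540 nm. Viability expressed as % of control; IC50 by median-effect analysis.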

[2] = Cytotoxicity against human NTUB1 cells after 72 hrs by MTT assay; assay type: functional; details: NTUB1, 72 h, read-out: ED50 (the source's name); outline: as §1
PC-3 [3] = assay: Cytotoxicity against human PC3 cells at >50 uM after 72 hrs by MTT assay; assay type: functional; outline: as §1
[4] = Cytotoxicity against human NTUB1 cells at >30 uM after 72 hrs by MTT assay; assay type: functional; outline: as §1
[5] = Decrease of Bax protein expression in human NTUB1 cells at 10 to 20 uM after 24 hrs by Western blot analysis; assay type: functional, cell-based
Outline: (§2)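 NTUB1 cells exposed 24 h, trypsinized, and resuspended in PBS. Lysed by boiling twice for 10 min in 2× sample buffer, separated by SDS–PAGE, and semi-dry blotted to nitrocellulose. Membranes blocked in 5% skimmed milk in TBST, probed with primary antibodies overnight at 4 °C, then secondary antibody 1 h at room temperature. ECL chemiluminescence detection; GAPDH as internal control.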

NTUB1 [6] = assay: Induction of ROS production in human NTUB1 cells using H2DCFDA staining after 24 hrs by flow cytometry analysis; assay type: functional, cell-based
Outline: (§3)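 NTUB1 cells treated 24 h with compounds, 20 µM cisplatin or 1 mM NAC. 10 µM H₂DCFDA added 30 min before harvest. Cells trypsinized, washed with PBS, and DCF green fluorescence read at once by FACScan flow cytometry through a 525-nm band-pass filter. Increase expressed with control set at 0%; three independent experiments.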

[7] = Cytotoxicity against human NTUB1 cells assessed as cell viability at 20 uM after 72 hrs by MTT assay relative to control in presence of 1 mM of NAC; assay type: functional
Outline: (§4)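 NTUB1 cells seeded at 1000/well, incubated overnight, then exposed 72 h to 1 mM NAC alone or to compound with NAC. MTT added for 3 h, formazan dissolved in DMSO, absorbance read at 540 nm. Viability expressed relative to untreated control; mean ± SD (n = 3) from one experiment in triplicate.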

[8] = Cell cycle arrest in human NTUB1 cells assessed as accumulation at S phase at 10 uM after 24 hrs using propidium iodide staining by flow cytometry analysis (reference value: 22.61%); assay type: functional, cell-based
Outline: (§5)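 3 × 10⁵ NTUB1 cells per 6-cm dish, treated 24 h (medium-only control). Cells then stained with 50 µg/mL propidium iodide plus 50 µg/mL RNase A in PBS, 30 min at room temperature. DNA content read by FACScan flow cytometry; sub-G1 content taken as apoptosis. Values are mean ± SD of four independent experiments.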

[9] = Cytotoxicity against human NTUB1 cells assessed as cell viability at 10 uM after 72 hrs by MTT assay relative to control; assay type: functional; details: NTUB1, 72 h, read-out: Activity; outline: as §1
[10] = Cytotoxicity against human NTUB1 cells assessed as cell viability at 10 uM after 72 hrs by MTT assay relative to control in presence of 1 mM of NAC; assay type: functional; outline: as §4
[11] = Cell cycle arrest in human NTUB1 cells assessed as accumulation at G1 phase at 10 uM after 24 hrs using propidium iodide staining by flow cytometry analysis (reference value: 56.06%); assay type: functional, cell-based; outline: as §5
[12] = Cell cycle arrest in human NTUB1 cells assessed as accumulation at sub-G1 phase at 10 uM after 24 hrs using propidium iodide staining by flow cytometry analysis (reference value: 1.96%); assay type: functional, cell-based; outline: as §5
NTUB1 [13] = assay: Induction of up-regulation p21 expression in human NTUB1 cells at 20 uM after 24 hrs by Western blot analysis; assay type: functional, cell-based; outline: as §2
[14] = Cell cycle arrest in human NTUB1 cells assessed as accumulation at sub-G1 phase at 20 uM after 24 hrs using propidium iodide staining by flow cytometry analysis (reference value: 1.96%); assay type: functional, cell-based; outline: as §5
NTUB1 [15] = assay: Induction of morphological changes in human NTUB1 cells assessed as increase of tetraploid DNA level using DAPI staining at 20 uM after 24 hrs by immunofluorescence microscopic analysis; assay type: functional, cell-based
Outline: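 3 × 10⁵ NTUB1 cells per 6-cm dish treated 24 h. Fixed in 2% formaldehyde/PBS for 20 min, then cold methanol (−20 °C) for 3 min. Stained with DAPI 1 h at room temperature in the dark and examined by fluorescence microscopy.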

[16] = Cytotoxicity against human NTUB1 cells assessed as cell viability at 20 uM after 72 hrs by MTT assay relative to control; assay type: functional; details: NTUB1, 72 h, read-out: Activity; outline: as §1
[17] = Cell cycle arrest in human NTUB1 cells assessed as accumulation at G2/M phase at 20 uM after 24 hrs using propidium iodide staining by flow cytometry analysis (reference value: 18.61%); assay type: functional, cell-based; outline: as §5
[18] = Cell cycle arrest in human NTUB1 cells assessed as accumulation at G2/M phase at 10 uM after 24 hrs using propidium iodide staining by flow cytometry analysis (reference value: 18.61%); assay type: functional, cell-based; outline: as §5
NTUB1 [19] = assay: Increase of p53 protein expression in human NTUB1 cells at 10 to 20 uM after 24 hrs by Western blot analysis; assay type: functional, cell-based; outline: as §2
NTUB1 [20] = assay: Induction of down-regulation cyclin B1 expression in human NTUB1 cells at 10 uM after 24 hrs by Western blot analysis; assay type: functional, cell-based; outline: as §2
NTUB1 [21] = assay: Induction of ROS production in human NTUB1 cells using H2DCFDA staining at 20 uM after 24 hrs by flow cytometry analysis in presence of 1 mM of NAC; assay type: functional, cell-based
[22] = Cell cycle arrest in human NTUB1 cells assessed as accumulation at S phase at 20 uM after 24 hrs using propidium iodide staining by flow cytometry analysis (reference value: 22.61%); assay type: functional, cell-based; outline: as §5
NTUB1 [23] = assay: Induction of up-regulation cyclin B1 expression in human NTUB1 cells at 20 uM after 24 hrs by Western blot analysis; assay type: functional, cell-based; outline: as §2
NTUB1 [24] = assay: Induction of up-regulation p21 expression in human NTUB1 cells at 10 uM after 24 hrs by Western blot analysis; assay type: functional, cell-based; outline: as §2
[25] = Cytotoxicity against human SV-HUC1 cells at 3 to 10 uM after 72 hrs by MTT assay; assay type: cell-based; details: sv-huc1, 72 h; outline: as §1
[26] = Cell cycle arrest in human NTUB1 cells assessed as accumulation at G1 phase at 20 uM after 24 hrs using propidium iodide staining by flow cytometry analysis (reference value: 56.06%); assay type: functional, cell-based; outline: as §5
PC-3 [27] = assay: Cytotoxicity against human PC3 cells at >30 uM after 72 hrs by MTT assay; assay type: functional; outline: as §1
[28] = Cytotoxicity against human NTUB1 cells at >50 uM after 72 hrs by MTT assay; assay type: functional; outline: as §1
[29] = Cytotoxicity against human NTUB1 cells assessed as cell viability at 1 mM after 72 hrs by MTT assay relative to control; assay type: functional; details: NTUB1, 72 h, read-out: Activity; outline: as §4
NTUB1 [30] = assay: Induction of ROS production in human NTUB1 cells using H2DCFDA staining at 1 mM after 24 hrs by flow cytometry analysis; assay type: functional, cell-based; outline: as §3

Structure (SMILES): CCCNCCCOc1cc(O)c2c(c1)C(=O)c1ccccc1C2=O
- EC50 (PC-3 [1]): 14 µM
- EC50 [2]: 18.9 µM

Structure (SMILES): O=C1c2ccccc2C(=O)c2c(O)cc(OCCCN3CCCCC3)cc21
- EC50 (PC-3 [1]): 28.5 µM
- EC50 [2]: 32.6 µM

Structure (SMILES): CN1CCN(CCCOc2cc(O)c3c(c2)C(=O)c2ccccc2C3=O)CC1
- inhibition (INH) (PC-3 [3]): 44.36%
- inhibition (INH) [4]: 15.54%
- EC50 (PC-3 [1]): > 50 µM
- EC50 [2]: > 30 µM

Structure (SMILES): O=C1c2ccccc2C(=O)c2c(O)cc(OCCCN3CCCC3)cc21
- Activity [5]: Active
- Activity (NTUB1 [6]): Active
- Activity [7]: 17.1%
- Activity [8]: 25.3%
- viability at 10 µM [9]: 57%
- Activity [10]: 57.4%
- Activity [11]: 51.4%
- Activity [12]: 2.47%
- Activity (NTUB1 [13]): Active
- Activity [14]: 4.69%
- EC50 (PC-3 [1]): 7.64 µM
- Activity (NTUB1 [15]): Active
- viability at 20 µM [16]: 13.1%
- Activity [17]: 29.6%
- Activity [18]: 19.2%
- Activity (NTUB1 [19]): Active
- Activity (NTUB1 [20]): Active
- Activity (NTUB1 [21]): inactive
- Activity [22]: 21.9%
- EC50 [2]: 9.72 µM
- Activity (NTUB1 [23]): Active
- Activity (NTUB1 [24]): Active
- Activity [25]: Non-toxic
- Activity [26]: 36.6%

Structure (SMILES): CCOC(=O)N1CCN(CCCOc2cc(O)c3c(c2)C(=O)c2ccccc2C3=O)CC1
- Activity (NTUB1 [6]): Active
- EC50 (PC-3 [1]): > 30 µM
- inhibition (INH) (PC-3 [27]): 12.44%
- EC50 [2]: 50.9 µM

Structure (SMILES): O=C1c2ccccc2C(=O)c2c(O)cc(OCCCNC3CCCCC3)cc21
- EC50 (PC-3 [1]): 9.12 µM
- EC50 [2]: 8.37 µM

Structure (SMILES): CCNCCCOc1cc(O)c2c(c1)C(=O)c1ccccc1C2=O
- inhibition (INH) (PC-3 [3]): 19.2%
- inhibition (INH) [28]: 23.2%
- EC50 (PC-3 [1]): > 50 µM
- EC50 [2]: > 50 µM

Structure (SMILES): CN(CCO)CCCOc1cc(O)c2c(c1)C(=O)c1ccccc1C2=O
- EC50 (PC-3 [1]): 8.89 µM
- EC50 [2]: 12.3 µM

Structure (SMILES): CC(O)CNCCCOc1cc(O)c2c(c1)C(=O)c1ccccc1C2=O (configuration not stated)
- EC50 (PC-3 [1]): 9.07 µM
- EC50 [2]: 12 µM

Structure (SMILES): O=C1c2ccccc2C(=O)c2c(O)cc(OCCCN3CCOCC3)cc21
- Activity (NTUB1 [6]): Active
- EC50 (PC-3 [1]): 17.7 µM
- EC50 [2]: 20.4 µM

Structure (SMILES): CCNCCCOc1ccc2c(c1)C(=O)c1ccccc1C2=O
- EC50 (PC-3 [1]): 22.9 µM
- EC50 [2]: 24.4 µM

Structure (SMILES): CC(=O)N[C@@H](CS)C(=O)O [ACETYLCYSTEINE]
- viability at 1000 µM [29]: 96.3%
- Activity (NTUB1 [30]): inactive

Structure (SMILES): O=C1c2ccccc2C(=O)c2c(O)cc(OCCCN3CCN(CCO)CC3)cc21
- inhibition (INH) (PC-3 [3]): 18.54%
- inhibition (INH) [28]: 18.75%
- EC50 (PC-3 [1]): > 50 µM
- EC50 [2]: > 50 µM
